Data set [1] deals with HT-29. Nature of the data set: Survival of human HT29 cells at 2 uM irradiated with 514 nM light at the fluence of 5 J/cm2 after 4 hrs. In kind it is functional. The settings on record: HT-29, light or radiation study, read-out: LD50 (the source's name). A digest of the protocol: (§1)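 Adherent cells (human HT29 colorectal adenocarcinoma; murine B16 melanoma) seeded at 10^5 cells/mL. Dye added from a DMSO stock and incubated 4 h in DMEM with 2% FCS in the dark. Irradiation at 514 nm, 5 J/cm2, in the same dye-containing medium. Survival measured by MTT colorimetric assay.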

The test system of data set [2] is Y79. The data set can be described thus: Cellular uptake in human Y79 cells relative to unglycosylated TPP(p-DegOH)3. The data set is classed as ADME, cell-based.
The test system of data set [3] is Y79. Nature of the data set: Survival of human Y79 cells at 2 uM irradiated with 514 nM light at the fluence of 1 J/cm2 after 4 hrs. The data set is classed as functional. Conditions: Y79, light or radiation study, read-out: LD50 (the source's name); call rule not given here. The procedure, abridged: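 Y79 retinoblastoma cells (ATCC, suspension in COON's medium with 20% FCS) plated at 2 × 10^5 cells/mL in COON's with 2% FCS. Dye added from a 5 mg/mL DMSO stock, incubated 4 h in the dark, then cells centrifuged, washed and resuspended in fresh complete medium. Ar+ laser irradiation at 514 nm, 1 J/cm2. MTT viability read 24 h later at 570/640 nm.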

Data set [4] can be described thus: Partition coefficient of the compound, log P. In kind it is physicochemical. Conditions: octanol/water.
Data set [5] concerns B16. Nature of the data set: Cellular uptake in mouse B16 cells relative to unglycosylated TPP(p-DegOH)3. The data set is classed as ADME, cell-based.
Data set [6] has as its system Y79. Nature of the data set: Toxicity against human Y79 cells at 2 uM after 4 hrs in dark. The data set is classed as cell-based. Conditions: y79, 4 h. The procedure, abridged: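 Y79 cells were plated at 2 × 10^5 cells/mL in COON's medium with 2% FCS. They were exposed to 2 µM dye (DMSO stock diluted in medium) for 4 h in the dark, then centrifuged, washed and resuspended in fresh complete medium with no irradiation. Survival fraction was measured by MTT at 570/640 nm.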

The test system of data set [7] is HT-29. Nature of the data set: Cellular uptake in human HT29 cells relative to unglycosylated TPP(p-DegOH)3. The data set is classed as ADME, cell-based.
Data set [8] relates to B16. The data set can be described thus: Survival of mouse B16 cells at 2 uM irradiated with 514 nM light at the fluence of 5 J/cm2 after 4 hrs. Conditions: B16, light or radiation study, read-out: LD50 (the source's name). In kind it is functional. A digest of the protocol:
as §1

Here are results for seven compounds from ChEMBL document CHEMBL1146069, “Photodynamic efficiency of diethylene glycol-linked glycoconjugated porphyrins in human retinoblastoma cells” (J Med Chem, 2006).

What is called logP is a log measure of how a compound divides between an organic and an aqueous phase. With `OC[C@H]1O[C@H](OCCOCCOc2ccc(-c3c4nc(c(-c5ccccc5)c5ccc([nH]5)c(-c5ccc(OCCOCCO[C@H]6O[C@H](CO)[C@@H](O)[C@H](O)[C@@H]6O)cc5)c5ccc([nH]5)c(-c5ccc(OCCOCCO[C@H]6O[C@H](CO)[C@@H](O)[C@H](O)[C@@H]6O)cc5)c5nc3C=C5)C=C4)cc2)[C@@H](O)[C@@H](O)[C@@H]1O`, the CC50 turned out to be 0.35 µM with HT-29 [1], 0.35 µM in the data set with Y79 [3] and 0.43 µM in the data set on B16 [8]. Further, the figures for the Ratio with Y79 [2], in the data set on B16 [5] and in the data set with HT-29 [7] were 4.9, 6.5 and 5, respectively. Moreover, the logP in data set [4] was determined as 0.02. Further, in the data set with Y79 [6], the Activity entry is “Not Active”.
As for `OCCOCCOc1ccc(-c2c3nc(c(-c4ccccc4)c4ccc([nH]4)c(-c4ccc(OCCOCCO)cc4)c4ccc([nH]4)c(-c4ccc(OCCOCCO)cc4)c4nc2C=C4)C=C3)cc1`, the Ratio in the data set with Y79 [2], with B16 [5] and in the data set with HT-29 [7] was 1 in each case. For the same compound, the CC50 in the data set with Y79 [3] is above 2 µM. Further, the logP in data set [4] is above 2. Moreover, the Activity result with Y79 [6] is listed as “Not Active”.
`OC[C@H]1O[C@@H](OCCOCCOc2ccc(-c3c4nc(c(-c5ccccc5)c5ccc([nH]5)c(-c5ccc(OCCOCCO[C@@H]6O[C@H](CO)[C@H](O)[C@@H](O)[C@H]6O)cc5)c5ccc([nH]5)c(-c5ccc(OCCOCCO[C@@H]6O[C@H](CO)[C@H](O)[C@@H](O)[C@H]6O)cc5)c5nc3C=C5)C=C4)cc2)[C@H](O)[C@H](O)[C@H]1O`: the CC50 was found to be 0.25 µM in the data set on HT-29 [1], 0.6 µM in the data set on Y79 [3] and 0.68 µM with B16 [8]. For the same compound, the values for the Ratio in the data set on Y79 [2], in the data set on B16 [5] and in the data set with HT-29 [7] were 3.7, 4 and 4.4, respectively. The compound also came in with a logP in data set [4] of 0.23. For the same compound, the Activity result in the data set with Y79 [6] is given as “Not Active”.
In the case of `OC[C@H]1O[C@H](OCCOCCOc2ccc(-c3c4nc(c(-c5ccccc5)c5ccc([nH]5)c(-c5ccc(OCCOCCO[C@H]6O[C@H](CO)[C@H](O)[C@@H](O)[C@H]6O)cc5)c5ccc([nH]5)c(-c5ccc(OCCOCCO[C@H]6O[C@H](CO)[C@H](O)[C@@H](O)[C@H]6O)cc5)c5nc3C=C5)C=C4)cc2)[C@H](O)[C@H](O)[C@H]1O`, the results for the CC50 with HT-29 [1], in the data set on Y79 [3] and in the data set on B16 [8] were 0.82 µM, 0.05 µM and 0.1 µM, respectively. Moreover, the Ratio with Y79 [2] is reported as 2; with HT-29 [7] it was 1.8. The compound further yielded a logP in data set [4] of 0.5. Further, the Activity entry in the data set on Y79 [6] is “Not Active”.
In the case of `OC[C@H]1O[C@@H](SCCOCCOc2ccc(-c3c4nc(c(-c5ccccc5)c5ccc([nH]5)c(-c5ccc(OCCOCCS[C@@H]6O[C@H](CO)[C@H](O)[C@@H](O)[C@H]6O)cc5)c5ccc([nH]5)c(-c5ccc(OCCOCCS[C@@H]6O[C@H](CO)[C@H](O)[C@@H](O)[C@H]6O)cc5)c5nc3C=C5)C=C4)cc2)[C@H](O)[C@H](O)[C@H]1O`, the figures for the CC50 in the data set on HT-29 [1], with Y79 [3] and with B16 [8] were 0.82 µM, 0.6 µM and 2 µM, respectively. Moreover, the values for the Ratio with Y79 [2], in the data set with B16 [5] and in the data set on HT-29 [7] were 3.5, 2.7 and 3, respectively. This compound also showed a logP in data set [4] of -0.07. Further, the Activity entry in the data set on Y79 [6] is given as “Not Active”.
Take `OC[C@H]1O[C@H](SCCOCCOc2ccc(-c3c4nc(c(-c5ccccc5)c5ccc([nH]5)c(-c5ccc(OCCOCCS[C@H]6O[C@H](CO)[C@@H](O)[C@H](O)[C@@H]6O)cc5)c5ccc([nH]5)c(-c5ccc(OCCOCCS[C@H]6O[C@H](CO)[C@@H](O)[C@H](O)[C@@H]6O)cc5)c5nc3C=C5)C=C4)cc2)[C@@H](O)[C@@H](O)[C@@H]1O`: the CC50 is above 2 µM in the data set with HT-29 [1], 0.65 µM with Y79 [3] and 2 µM in the data set on B16 [8]. Besides, the figures for the Ratio with Y79 [2], in the data set on B16 [5] and with HT-29 [7] were 1.4, 1.3 and 1.2, respectively. For the same compound, the logP in data set [4] amounted to 0.46. Besides, the Activity result with Y79 [6] was “Not Active”.
For `OC[C@H]1O[C@H](OCCOc2ccc(-c3c4nc(c(-c5ccccc5)c5ccc([nH]5)c(-c5ccc(OCCO[C@H]6O[C@H](CO)[C@@H](O)[C@@H](O)[C@@H]6O)cc5)c5ccc([nH]5)c(-c5ccc(OCCO[C@H]6O[C@H](CO)[C@@H](O)[C@H](O)[C@@H]6O)cc5)c5nc3C=C5)C=C4)cc2)[C@@H](O)[C@@H](O)[C@@H]1O`, the CC50 in the data set on HT-29 [1] stood at 0.44 µM; in the data set on Y79 [3] it was 0.6 µM; with B16 [8], 0.85 µM. For the same compound, the Ratio in the data set with Y79 [2] was 1.6; with B16 [5] it was 1.8; in the data set on HT-29 [7], 1.7. In addition, the logP in data set [4] is 0.78. Besides, the Activity entry in the data set on Y79 [6] was “Not Active”.
